Consider nine compounds from ChEMBL document CHEMBL4425145, “Discovery of New Anti-Schistosomal Hits by Integration of QSAR-Based Virtual Screening and High Content Screening” (J Med Chem, 2016).

Activity calls are given as the source filed them. No cut-off for these calls is given here.

The target of data set [1] is T1, Thioredoxin glutathione reductase (Schistosoma mansoni, UniProt Q962Y6).
T1 sequence (Q962Y6 whole entry): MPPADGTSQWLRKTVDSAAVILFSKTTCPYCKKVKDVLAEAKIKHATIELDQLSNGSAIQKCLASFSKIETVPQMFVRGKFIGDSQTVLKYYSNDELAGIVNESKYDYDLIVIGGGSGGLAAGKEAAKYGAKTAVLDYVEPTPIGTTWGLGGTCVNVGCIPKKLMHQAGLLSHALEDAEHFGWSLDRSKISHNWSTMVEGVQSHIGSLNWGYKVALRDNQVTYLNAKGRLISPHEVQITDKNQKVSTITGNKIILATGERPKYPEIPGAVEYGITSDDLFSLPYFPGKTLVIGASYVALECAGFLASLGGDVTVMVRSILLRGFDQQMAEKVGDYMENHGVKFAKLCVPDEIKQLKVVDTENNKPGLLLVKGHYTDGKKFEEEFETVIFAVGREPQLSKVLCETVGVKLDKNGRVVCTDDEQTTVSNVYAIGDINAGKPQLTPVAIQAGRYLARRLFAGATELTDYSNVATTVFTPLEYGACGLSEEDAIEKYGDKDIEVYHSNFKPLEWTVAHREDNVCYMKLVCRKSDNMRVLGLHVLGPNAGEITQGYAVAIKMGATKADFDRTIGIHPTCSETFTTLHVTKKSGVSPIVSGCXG
Description: Inhibition of Schistosoma mansoni TGR.

The subject of data set [2] is Schistosoma mansoni. Description: Antischistosomal activity against Schistosoma mansoni BH schistosomula assessed as inhibition of parasite motility at 20 uM after 48 hrs by HCS microscopic analysis. The class given is functional, organism-based. The gist of the method:
(§1)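 Cercariae vortexed at maximum speed for 5 min to shed tails and transform to schistosomula. Larvae resuspended in Medium 169 at 120 per well and held overnight under 5% CO2 before dosing. Exposed 48 h at 20 μM, vehicle DMSO 0.625%. Automated bright-field HCS imaging; Bayesian phenotype and motility scores adjusted to DMSO control wells on each plate.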

Data set [3] concerns Schistosoma mansoni. As to the kind of experiment: Antischistosomal activity against Schistosoma mansoni BH schistosomula assessed as morphological changes at 20 uM after 48 hrs by HCS microscopic analysis. Format: functional, organism-based. The gist of the method:
as §1

The test system of data set [4] is Schistosoma mansoni. Description: Antischistosomal activity against Schistosoma mansoni BH schistosomula assessed as inhibition of parasite motility after 48 hrs by HCS microscopic analysis. The class given is functional, organism-based. The method in brief: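 Schistosomula obtained from cercariae by vortex tail shedding (5 min), held overnight in Medium 169 under 5% CO2 at 120 per well. Dosed at 0.31–20 μM against DMSO 0.625% for 48 h. Motility taken by automated bright-field imaging as average object displacement, adjusted to DMSO control wells. EC50 from a four-parameter logistic fit.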

Data set [5] deals with Schistosoma mansoni. As to the kind of experiment: Antischistosomal activity against Schistosoma mansoni BH schistosomula assessed as darkening of schistosomula at 20 uM after 48 hrs by HCS microscopic analysis. The class given is functional, organism-based. The gist of the method: as §1
For data set [6], the system named is Schistosoma mansoni. Description: Antischistosomal activity against Schistosoma mansoni BH schistosomula assessed as rounding appearance of schistosomula at 20 uM after 48 hrs by HCS microscopic analysis. The class given is functional, organism-based. The gist of the method:
as §1

Data set [7] is described as follows: Cytotoxicity against human WSS1 cells assessed as reduction in cell viability after 48 hrs by resazurin assay. Format: cell-based. The method in brief: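 Human kidney WSS-1 epithelial cells grown in DMEM (4.5 g/L glucose, 10% FBS, gentamicin) and seeded at 5×10^4 cells/mL. Dosed 20 h later at 0.2–400 μM for 48 h at 37 °C, 5% CO2. Resazurin (final 0.01 mg/mL) added 4 h before the end; resorufin fluorescence read at ex 560/em 590 nm. Viability taken relative to DMSO (0.2–0.8%); CC50 from a four-parameter logistic fit.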

For data set [8], the system named is Schistosoma mansoni. Description: Antischistosomal activity against adult female Schistosoma mansoni BH assessed as inhibition of parasite motility up to 72 hrs by HCS microscopic analysis. Format: functional, organism-based. The gist of the method: (§2)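 Adult worms perfused from portal hepatic and mesenteric veins of Swiss mice 42–49 days after percutaneous infection with 150 ± 10 cercariae. Worms held singly in DMEM with 10% FCS and 2 mM L-glutamine overnight at 37 °C, 5% CO2. Exposed to 0.10–100 μM against 0.1% DMSO, imaged at 0, 24, 48 and 72 h. Motility from image-overlap AdjustedRandIndex; EC50 from dose-response curves.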

The subject of data set [9] is Schistosoma mansoni. Description: Antischistosomal activity against Schistosoma mansoni BH schistosomula assessed as multiple vacuole appearance at 20 uM after 48 hrs by HCS microscopic analysis. Format: functional, organism-based. The gist of the method:
as §1

The next data set concerns the target T2, Papain (Carica papaya, UniProt P00784).
T2 sequence (P00784 whole entry): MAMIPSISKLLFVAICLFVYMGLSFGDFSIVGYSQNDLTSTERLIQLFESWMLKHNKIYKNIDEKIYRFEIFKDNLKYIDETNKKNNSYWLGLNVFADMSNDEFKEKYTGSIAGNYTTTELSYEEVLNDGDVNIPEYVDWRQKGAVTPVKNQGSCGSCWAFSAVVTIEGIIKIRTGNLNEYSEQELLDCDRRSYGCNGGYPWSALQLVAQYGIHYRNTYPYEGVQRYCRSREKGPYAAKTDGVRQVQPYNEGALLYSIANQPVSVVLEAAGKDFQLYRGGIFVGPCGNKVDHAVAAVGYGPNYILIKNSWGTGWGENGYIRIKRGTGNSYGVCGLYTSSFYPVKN
Description: Inhibition of papaya papain using Z-FR-AMC fluorogenic peptide substrate preincubated for 5 mins followed by substrate addition. The gist of the method: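 Papain (5 μg/mL) in 100 mM sodium acetate, pH 3.5, at 37 °C. Pre-incubated 5 min with compound at 20 and 100 μM, then reaction started with 50 μM Z-FR-AMC fluorogenic substrate. E-64 used as positive control.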

The subject of data set [10] is Schistosoma mansoni. Description: Antischistosomal activity against adult male Schistosoma mansoni BH assessed as inhibition of parasite motility at 20 to 100 uM after 48 to 72 hrs in presence of 0.01% triton X-100 by colloidal aggregation assay. Format: functional, organism-based. The method in brief: (§3)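 Perfused adult worms held singly in complete DMEM at 37 °C, 5% CO2. Incubated with compound at 20 and 100 μM, with or without Triton X-100 (0.01%). HCS motility measured at 48 and 72 h, and activity with detergent compared with activity without it.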

Data set [11] relates to Schistosoma mansoni. As to the kind of experiment: Antischistosomal activity against adult female Schistosoma mansoni BH assessed as inhibition of parasite motility at 20 to 100 uM after 48 to 72 hrs in absence of 0.01% triton X-100 by colloidal aggregation assay. The class given is functional, organism-based. The method in brief:
as §3

The test system of data set [12] is Schistosoma mansoni. As to the kind of experiment: Antischistosomal activity against adult male Schistosoma mansoni BH assessed as inhibition of parasite motility at 20 to 100 uM after 48 to 72 hrs in absence of 0.01% triton X-100 by colloidal aggregation assay. The class given is functional, organism-based. The gist of the method:
as §3

For data set [13], the system named is Schistosoma mansoni. Description: Antischistosomal activity against adult male Schistosoma mansoni BH assessed as inhibition of parasite motility up to 72 hrs by HCS microscopic analysis. The class given is functional, organism-based. The method in brief: as §2
Data set [14] has as its system Schistosoma mansoni. As to the kind of experiment: Antischistosomal activity against adult female Schistosoma mansoni BH assessed as inhibition of parasite motility at 20 to 100 uM after 48 to 72 hrs in presence of 0.01% triton X-100 by colloidal aggregation assay. Format: functional, organism-based. The gist of the method:
as §3

Data set [15] concerns Schistosoma mansoni. Description: Antischistosomal activity against adult male Schistosoma mansoni BH assessed as inhibition of parasite motility after 72 hrs by HCS microscopic analysis. Format: functional, organism-based. The method in brief: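 Adult worms perfused from portal hepatic and mesenteric veins of Swiss mice 42–49 days after percutaneous infection with 150 ± 10 cercariae; males placed singly in wells in DMEM with 10% fetal calf serum, 2 mM L-glutamine, penicillin and streptomycin; held overnight at 37 °C, 5% CO2. Exposed to 0.10–100 μM, DMSO 0.1% control. Image-based motility (overlap index) read at 72 h; EC50 from dose-response.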

What is called IC50 is the concentration that inhibits the measured activity by half. A high value points to weaker potency in that assay. As to `O=C(CSc1ccccn1)Nc1nonc1[N+](=O)[O-]`, in data set [1], half-maximal inhibition (IC50) required 7.08 µM.
What is called EC50 is the midpoint of the concentration-response curve. Take `N#Cc1cn(-c2ccccc2)nc1-c1ccco1`: in the data set with Schistosoma mansoni [2], the “motility inhibition activity call” value is “Active”. Further, the outcome in the data set on Schistosoma mansoni [3] was Active. For the same compound, the EC50 in the data set with Schistosoma mansoni [4] is over 20 µM.
As for `CC(=O)c1ccc(NCCC(=O)c2cccs2)cc1`, the “motility inhibition activity call” value in the data set on Schistosoma mansoni [2] is “Active”. Moreover, the result with Schistosoma mansoni [3] was Active. Besides, the EC50 in the data set with Schistosoma mansoni [4] is over 20 µM.
For orientation: CC50 means the concentration giving 50% cytotoxicity. Take `O=S(=O)(Cc1ccccc1)c1nc2ccccc2s1`: the “motility inhibition activity call” value with Schistosoma mansoni [2] is “Active”. Besides, the result in the data set with Schistosoma mansoni [5], in the data set with Schistosoma mansoni [6], with Schistosoma mansoni [9] and in the data set on Schistosoma mansoni [3] was Active. Moreover, the CC50 in data set [7] was found to be 28.5 µM. Also, the EC50 with Schistosoma mansoni [8] stood at 4.91 µM; in the data set on Schistosoma mansoni [4], 2.62 µM; in the data set on Schistosoma mansoni [13], 21.1 µM. At Papain, this compound returned an IC50 of over 100 µM. The inhibition entry with Schistosoma mansoni [10], in the data set on Schistosoma mansoni [11], in the data set with Schistosoma mansoni [12] and in the data set on Schistosoma mansoni [14] was “Active” in each case.
As to `O=C1CC(Sc2nnc[nH]2)C(=O)N1c1ccc(I)cc1` (stereo not drawn), the “motility inhibition activity call” value in the data set with Schistosoma mansoni [2] is “Active”. The cytotoxic concentration (CC50) in data set [7] was determined as 133 µM. For the same compound, the EC50 is 17.9 µM in the data set with Schistosoma mansoni [8], over 20 µM in the data set with Schistosoma mansoni [4] and 10.2 µM with Schistosoma mansoni [13]. The compound further registered an IC50 on Papain of over 100 µM. In the data set on Schistosoma mansoni [3], the outcome was Active.
In the case of `COc1ccc(/C=C/[N+](=O)[O-])cc1OC`, in the data set with Schistosoma mansoni [2], the “motility inhibition activity call” value is “Active”. The CC50 in [7] was 17.5 µM. In addition, the EC50 in the data set on Schistosoma mansoni [8] was 5.77 µM; with Schistosoma mansoni [4], over 20 µM; in the data set on Schistosoma mansoni [13], 29.8 µM. At Papain, this compound had a 50% inhibitory concentration (IC50) of over 100 µM. In addition, in the data set on Schistosoma mansoni [3], the result was Active. Moreover, the inhibition result in the data set with Schistosoma mansoni [10], with Schistosoma mansoni [11], in the data set with Schistosoma mansoni [12] and with Schistosoma mansoni [14] was “Active” each time.
For `Cc1noc(/C=C/c2ccccn2)c1[N+](=O)[O-]`, in the data set on Schistosoma mansoni [2], the “motility inhibition activity call” value is “Active”. Also, the outcome in the data set with Schistosoma mansoni [5], with Schistosoma mansoni [6], in the data set on Schistosoma mansoni [9] and with Schistosoma mansoni [3] was Active. In addition, the half-maximal cytotoxic concentration (CC50) in data set [7] amounted to 16.4 µM. Also, the EC50 with Schistosoma mansoni [8] was determined as 5.68 µM; in the data set with Schistosoma mansoni [4], 3.23 µM; in the data set on Schistosoma mansoni [13], 6.43 µM. Also, the IC50 at Papain is over 100 µM. The inhibition result with Schistosoma mansoni [10], in the data set on Schistosoma mansoni [11], with Schistosoma mansoni [12] and with Schistosoma mansoni [14] was “Active” each time.
Consider `O=C(C1CCCCC1)N1CC(=O)N2CCc3ccccc3C2C1` (stereo not drawn) [PRAZIQUANTEL], for which the CC50 in data set [7] was over 400 µM. Further, the EC50 in the data set with Schistosoma mansoni [8] turned out to be 0.64 µM; in the data set on Schistosoma mansoni [15] it was 0.22 µM; in the data set on Schistosoma mansoni [4], 1.9 µM.
In data set [1], `COc1ccc(C(=O)c2no[n+]([O-])c2C(=O)c2ccc(OC)cc2)cc1` displayed a half-maximal inhibitory concentration (IC50) of 0.1 µM. In other words, the sub-micromolar range.
